# NPY2 pot ag: NPY-Y2 potentiators or agonists, primary screen, cell-based. Neuropeptide Y receptor type 2 (Homo sapiens), P49146. cells expressing NPY-Y2, potentiator/agonist read-out. activation, % at 3.6 µM. actives 0.45% (n = 220,000); in the data active = activation above about 27%;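 also: cells stimulated with NPY near EC25 plus isoproterenol at EC100; 0% = vehicle plus submaximal agonist and 100% = vehicle plus saturating agonist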
# Target sequence (P49146 whole entry, looked up): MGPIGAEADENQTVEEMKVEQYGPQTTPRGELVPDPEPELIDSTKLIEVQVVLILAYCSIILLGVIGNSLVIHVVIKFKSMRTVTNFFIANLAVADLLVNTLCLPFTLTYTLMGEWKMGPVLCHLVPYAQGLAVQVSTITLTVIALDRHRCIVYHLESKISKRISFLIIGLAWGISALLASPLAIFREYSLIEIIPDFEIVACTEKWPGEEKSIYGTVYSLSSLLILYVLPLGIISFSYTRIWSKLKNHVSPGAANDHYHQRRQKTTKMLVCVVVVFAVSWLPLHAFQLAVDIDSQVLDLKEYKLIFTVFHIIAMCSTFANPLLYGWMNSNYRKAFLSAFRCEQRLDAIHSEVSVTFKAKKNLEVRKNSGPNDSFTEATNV
# NPY Y2 blocker: NPY-Y2 receptor antagonists, primary screen, cell-based; inhibition, % at 2.7 µM; actives 0.99% (n = 140,000); AID 793, 2007; Neuropeptide Y receptor type 2 (Homo sapiens), P49146; NPY-Y2 expressing cells, antagonist mode; in the data active = inhibition above about 17%;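 also: 0% = vehicle with agonist challenge and 100% = reference antagonist with challenge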
# NPY-Y1 antag: NPY-Y1 receptor antagonists, primary screen, cell-based. AID 1040, 2008. actives 1% (n = 200,000). Neuropeptide Y receptor type 1 (Homo sapiens), P25929. inhibition, % at 3.6 µM. HEK293-CNG Y1 cells, membrane potential fluorescence; NPY at EC95, then isoproterenol;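 active = inhibition above the campaign mean inhibition of all tested compounds plus 3 SD, cut at about 20% in these data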;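 also: 0% = DMSO wells given NPY plus isoproterenol and 100% = isoproterenol alone without NPY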
#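 Material: HEK293 Y1/CNG channel cell line; also added: NPY (25 nM), isoproterenol (1 µM), Ro 20-1724 (25 µM); doses: one concentration, 3.6 µM, in 0.4% DMSO; schedule: compound incubation 1 h at room temperature, readout 45 min post-stimulation; technique: membrane potential fluorescence; measure: fluorescence ratio normalized to % inhibition between controls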
# INS promoter inh: inhibitors of insulin promoter-driven GFP, primary screen, imaging, TRM-6 cells, eGFP reporter, cell count; reporter expression induced with tamoxifen; inhibition, % at 2 µM; actives 0.9% (n = 130,000); AID 1273, 2008;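 active = inhibition above the mean plus 3 SD, with well images judged a real hit on visual review, cut at about 60% in these data, passing the limit was not always enough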
# RAM inhibit: inhibitors of the yeast RAM network, primary screen, dse1pr::URA3 reporter, 5-FOA selection | S. cerevisiae dse1pr::URA3 reporter, 5-FOA growth OD615, 2 d; analog-sensitive cbk1-as2 kinase mutant strain | inhibition, % at 50 µM | actives 1.8% (n = 190,000) | AID 868, 2007;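 active = inhibition above a set limit, 3 SD over mean compound inhibition, cut at about 8.4% in these data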;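 also: 0% = DMSO-only wells with no growth and 100% = 10 µM 1-NA-PP1 full growth; inhibition rescues growth on 5-FOA so higher OD means more RAM inhibition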
# NPY1 pot ag: NPY-Y1 receptor potentiators or agonists, primary screen, cell-based. Neuropeptide Y receptor type 1 (Homo sapiens), P25929. NPY-Y1 expressing cells, potentiator/agonist activation. activation, % at 3.6 µM. actives 0.37% (n = 220,000). AID 1304, 2008; in the data active = activation above about 33%, passing the limit was not always enough;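 also: cells stimulated with NPY at EC10 then isoproterenol at EC100; 0% = low agonist plus stimulus and 100% = saturating agonist plus stimulus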
# * marks the source's active call; other numbers are inactive results; x = no result shown. Only some compounds are listed: those with a hit (about 3.8% of all), similar ones and a draw of the others.
SMILES,NPY2 pot ag,NPY Y2 blocker,NPY-Y1 antag,INS promoter inh,RAM inhibit,NPY1 pot ag
Cc1cc(C)nc(N2CCCC(CCC(=O)NCc3ccc(F)c(F)c3)C2)n1 (centres undefined),-9,x,-4,x,-1,-11
COc1ccc(/C=C/C(=O)NC(C)CCc2ccccc2)cc1OC (centres undefined),7,x,8,x,0,17
COc1cccc(C(=O)Nc2nc(-c3ccncc3)cs2)c1,3,x,-2,76*,0,-2
Cc1ccc(NC(=O)CSc2nc3nc(C)cc(C)c3c(=O)[nH]2)cc1,7,1,6,x,1,24
CCS(=O)(=O)n1nc(-c2ccc(Cl)cc2)nc1SC,-1,3,7,72*,1,-3
O=C(Nc1ccc(F)c([N+](=O)[O-])c1)C(=O)c1c(O)[nH]c2ccccc12,-3,x,-2,-45,1,21
O=C(COC(=O)Cc1c(Cl)cccc1Cl)Nc1ccccc1-c1ccccc1,-7,7,7,-54,10*,-31
CCN1C(=O)/C(=C2\SC(=S)N(CCCOC)C2=O)c2ccccc21,14,-1,-1,x,9.5*,1
CCOC(=O)c1c(NC(=O)C2COc3ccccc3O2)sc2c1CC(C)(C)NC2(C)C (centres undefined),-41,21*,45*,x,1,-127
Cc1cc(Br)ccc1NC(=O)CN1C(=O)C2C3CC(c4ccccc4)C(C3)C2C1=O (centres undefined),53*,-6,-22,-19,2,67*
N=c1n(Cc2ccccc2)c2ccccc2n1CC(O)COc1ccccc1 (centres undefined),-33,43*,41*,-21,1,-29
Cc1ccc(OCCCC(=O)NCc2ccco2)c(C)c1,-2,x,7,0,-1,-3
CCOc1ccc2ccccc2c1CNc1nnnn1C,-4,x,-2,18,0,0
CCOC(=O)c1c(NC(=O)c2cccs2)sc(C)c1CC,-18,3,3,x,11*,-19
COc1ccc(CNC(=O)CN(Cc2ccccc2)S(=O)(=O)c2ccc(Cl)cc2)cc1,1,1,1,-27,9.2*,13
Cc1ccc(N=Nc2c(C)[nH][nH]c2=O)c(C)c1,3,0,7,73*,5,17
COC(=O)CSc1nc(-c2ccccc2)cc(-c2ccco2)c1C#N,-22,21*,23*,x,9.7*,8
S=c1[nH]nc(-c2ccccn2)n1/N=C/c1ccc(-c2ccccc2Cl)o1,-12,x,1,x,2,-17
Fc1ccc(-c2csc3[n+]2CCS3)cc1,1,6,10,50,2,-1
COc1ccc(OC)c(S(=O)(=O)N2CCN(C)CC2)c1,-4,6,-3,x,-1,4
CCc1nnc(NC(=O)CSc2nnc(COc3ccc(C)cc3)n2-c2ccccc2)s1,1,7,3,x,8.7*,-17
COC(=O)N=Nc1c(O)n(Cc2ccccc2)c2ccccc12,-4,x,x,x,x,-30
CCN1CCN(c2c(Cl)cccc2NC(=O)c2ccc3nsnc3c2)CC1,-8,x,x,x,x,13
Cc1cc(C)c(C(=O)CSc2nc(C)cc(C)c2C(N)=O)c(C)c1,-4,7,0,x,6,-7
CCOC(=O)C(c1ccccc1)C(Nc1cc(C(F)(F)F)cc(C(F)(F)F)c1)c1ccccn1 (centres undefined),-22,x,x,x,x,-20
SMILES,NPY2 pot ag,NPY Y2 blocker,NPY-Y1 antag,INS promoter inh,RAM inhibit,NPY1 pot ag
Cc1ccc2cc(CN(CCN3CCCC3)C(=O)Nc3ccc(F)cc3)c(=O)[nH]c2c1C,-29,5,26*,-11,0,-55
O=C(O)CCC(=O)Nc1ccc(C(=O)OCC(=O)c2ccc(Cl)cc2Cl)cc1,18,x,1,47,8.7*,15
Oc1ccc(N=Nc2nc(-c3ccccc3)c(-c3ccccc3)[nH]2)cc1,19,-6,-5,-17,8.8*,24
CN(CCO)c1cc(NCCCN2CCC(Cc3ccccc3)CC2)c2nonc2c1[N+](=O)[O-],29*,x,-2,-67,1,51*
Cc1ccc(NC(=O)COC(=O)CSC(=S)N2CCOCC2)cc1,3,x,-4,-58,5,13
CCOC(=O)C1(CCOc2ccccc2)CCN(Cc2ccncc2)CC1,3,x,1,-21,1,6
COc1ccc(C(C)=O)cc1COC(=O)c1cnc(Cl)c(Cl)c1,-25,x,4,x,9.9*,-8
COc1ccc2[nH]cc(C(=O)CNc3nc(C)cs3)c2c1,39*,-10,-18,-7,1,48*
COc1cccc(CNc2nc3ccccc3n2CCN2CCCCC2)c1OC,0,25*,42*,-17,1,-17
COc1ccccc1-n1ccnc1SCC(=O)NCc1ccco1,-2,x,1,-4,0,16
O=C(C1=C[C@@H](c2ccc3c(c2)OCO3)C[C@@H](OCc2ccc(CO)cc2)O1)N1CCOCC1,10,x,-4,x,11*,9
Cc1ccccc1NC1C=CS(=O)(=O)C1 (centres undefined),107*,0,1,50,0,22
CCN(CC)S(=O)(=O)c1ccc(N2CCCCC2)c(C(=O)Nc2ccccc2N2CCOCC2)c1,-2,6,-5,21,1,-26
CCCCCCCCCCC(=O)NNC(=O)c1c(O)c2ccccc2n(CC)c1=O,0,x,0,11,8.8*,-13
C/C(CCN1CCCCc2nc(C)c(C)cc21)=N\O[C@@H](C)CN1CCCCc2nc(C)c(C)cc21,-5,11,6,-20,0,-43
CC1(C)Cc2c(sc3c2C2=NCCN2C=N3)CS1,9,4,-3,87*,2,-13
CCn1c2ccccc2c2cc(NC(=O)COc3ccccc3OC)ccc21,-13,7,3,-3,9.6*,-44
COc1ccc(C2CCCN2C(=S)Nc2cccc(C)c2C)cc1OC (centres undefined),3,x,0,x,6,6
COc1cc(/C=N/Nc2nc(C)nc3c2cnn3-c2ccccc2)ccc1O,-3,x,-5,x,0,19
O=S(=O)([O-])C/C(=C\c1ccc(Cl)cc1)c1cc[n+](CCO)cc1,-3,x,-5,x,1,-8
N#C/C(=C\c1ccc(-c2ccccc2)cc1)c1nc(-c2ccco2)cs1,15,3,0,x,8.4*,21
CC1CCCCC1NC(=O)c1ccc2c(c1)[nH]c(=O)n2C1CCCC1 (centres undefined),-6,4,-3,x,0,-21
Cc1ccc(Nc2nnc(C3C(=O)N(C)C4(C)CC3c3cc(Br)ccc3O4)s2)cc1 (centres undefined),-7,-3,1,-21,1,6
CN(C)c1ccc(/C=N\NC(=O)CC#N)cc1,-1,x,0,45,2,5

# Screens from PubChem.
